Data reported in ChEMBL document CHEMBL1153422, “N6-Cycloalkyl- and N6-bicycloalkyl-C5'(C2')-modified adenosine derivatives as high-affinity and selective agonists at the human A1 adenosine receptor with antinociceptive effects in mice” (J Med Chem, 2009).
pKi: −log10 of the molar value. Calls of active or inactive are those of the source. The calls are words filed in the database; no cut-off is given here.

Assays:
Adenosine receptor A2a = Adenosine receptor A2a (Homo sapiens, UniProt P29274); test: Displacement of [3H]NECA from human recombinant adenosine A2A receptor expressed in CHO cells; assay type: cell-based
Chain of Adenosine receptor A2a (P29274 whole entry): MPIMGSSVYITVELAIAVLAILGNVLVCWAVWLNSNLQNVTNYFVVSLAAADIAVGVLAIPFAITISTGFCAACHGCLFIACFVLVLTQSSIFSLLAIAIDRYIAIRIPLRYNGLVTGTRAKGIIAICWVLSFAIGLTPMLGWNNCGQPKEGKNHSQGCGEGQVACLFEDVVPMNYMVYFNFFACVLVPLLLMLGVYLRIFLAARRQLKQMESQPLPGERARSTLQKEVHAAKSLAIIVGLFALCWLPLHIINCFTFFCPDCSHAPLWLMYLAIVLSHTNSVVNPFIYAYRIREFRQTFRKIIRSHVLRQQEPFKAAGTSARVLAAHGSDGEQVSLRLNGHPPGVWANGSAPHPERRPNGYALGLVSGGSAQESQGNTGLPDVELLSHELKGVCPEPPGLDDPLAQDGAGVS
In short: (§1)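 Competition binding on membranes from CHO cells stably transfected with individual human adenosine receptor subtypes; radioligands 1 nM [3H]CCPA (A1), 30 nM [3H]NECA (A2A), 1 nM [3H]HEMADO (A3); Ki from nonlinear curve fitting; selectivity as Ki ratio.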

[1] = biological target: Adenosine receptors; A1 & A3 (Homo sapiens) (UniProt P30542+P0DMS8); test: Selectivity of Ki for human recombinant adenosine A3 receptor to Ki for human recombinant adenosine A1 receptor; in short: as §1
Adenosine receptor A1 = biological target: T1, Adenosine receptor A1 (Homo sapiens, UniProt P30542); test: Displacement of [3H]CCPA from human recombinant adenosine A1 receptor expressed in CHO cells; assay type: cell-based
T1 sequence (P30542 whole entry): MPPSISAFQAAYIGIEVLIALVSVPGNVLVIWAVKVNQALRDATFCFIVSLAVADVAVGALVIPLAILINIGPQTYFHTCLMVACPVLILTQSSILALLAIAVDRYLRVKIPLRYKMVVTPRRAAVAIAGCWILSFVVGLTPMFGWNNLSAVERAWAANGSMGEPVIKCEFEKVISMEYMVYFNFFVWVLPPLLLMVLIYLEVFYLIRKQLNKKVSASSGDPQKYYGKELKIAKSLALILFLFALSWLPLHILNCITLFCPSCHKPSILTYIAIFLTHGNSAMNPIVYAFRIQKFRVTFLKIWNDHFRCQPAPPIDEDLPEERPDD

Adenosine receptor A2b = biological target: T2, Adenosine receptor A2b (Homo sapiens, UniProt P29275); test: Agonist activity at human adenosine A2B receptor expressed in CHO cells assessed as inhibition of NECA-stimulated adenylyl cyclase activity; assay type: functional, cell-based
T2 sequence (P29275 whole entry): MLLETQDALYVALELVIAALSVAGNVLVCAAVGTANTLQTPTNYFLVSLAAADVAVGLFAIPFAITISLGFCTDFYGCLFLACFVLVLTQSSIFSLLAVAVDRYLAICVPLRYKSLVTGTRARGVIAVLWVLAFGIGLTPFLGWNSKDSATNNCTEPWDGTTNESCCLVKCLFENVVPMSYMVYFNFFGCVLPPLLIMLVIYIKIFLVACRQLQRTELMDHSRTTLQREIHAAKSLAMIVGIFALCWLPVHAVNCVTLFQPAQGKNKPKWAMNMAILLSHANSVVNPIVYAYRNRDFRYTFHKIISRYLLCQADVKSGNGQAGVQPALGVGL
In short: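 Membranes from CHO cells stably expressing human A2B receptor; inhibition of NECA-stimulated adenylyl cyclase activity measured, IC50 converted to Ki; curves fitted by nonlinear regression.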

[2] = biological target: T3, Adenosine receptor A3 (Homo sapiens) (UniProt P0DMS8); test: Antagonist activity at human recombinant adenosine A3 receptor expressed in CHO cells assessed as inhibition of forskolin-stimulated adenylyl cyclase activity; assay type: functional, cell-based
T3 sequence (whole entry): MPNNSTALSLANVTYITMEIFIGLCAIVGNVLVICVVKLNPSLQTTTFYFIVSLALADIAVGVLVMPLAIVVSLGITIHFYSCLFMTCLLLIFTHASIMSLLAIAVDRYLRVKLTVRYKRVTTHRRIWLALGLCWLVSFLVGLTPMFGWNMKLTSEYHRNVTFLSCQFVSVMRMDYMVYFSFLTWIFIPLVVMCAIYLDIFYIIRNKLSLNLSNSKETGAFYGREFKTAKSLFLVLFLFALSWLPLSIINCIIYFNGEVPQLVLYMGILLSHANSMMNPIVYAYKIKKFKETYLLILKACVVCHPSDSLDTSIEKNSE

Adenosine receptor A3 = biological target: T4, Adenosine receptor A3 (Homo sapiens, UniProt P0DMS8); test: Displacement of [3H]HEMADO from human recombinant adenosine A3 receptor expressed in CHO cells; assay type: cell-based; in short: as §1
T4 sequence (P0DMS8 whole entry): T3 sequence (whole entry)

[3] = biological target: T5, Adenosine receptor A1 (Homo sapiens) (UniProt P30542); test: Agonist activity human recombinant adenosine A1 receptor expressed in CHO cells assessed as inhibition of forskolin-stimulated adenylyl cyclase activity; assay type: functional, cell-based
T5 sequence (whole entry): T1 sequence (P30542 whole entry)
In short: (§2)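 CHO cells stably transfected with human receptor (A1 or A3); cyclase activity stimulated by 10 µM forskolin taken as 100%; percentage activity remaining after agonist-mediated inhibition reported; means ± SEM of three independent experiments.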

Homo sapiens = species: Homo sapiens; test: Selectivity of Ki for human recombinant adenosine A2A receptor to Ki for human recombinant adenosine A1 receptor; in short: as §1
Mus musculus [4] = test: Analgesic activity in mouse assessed as reduction of formalin-induced early nociceptive behavior at 2 mg/kg, ip administered 10 mins before formalin challenge measured every 5 mins for 60 mins in presence of adenosine A1 receptor antagonist DPCPX; assay type: functional, organism-based; set-up: dose 2 mg/kg
In short: (§3)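 Mice, n = 8-10 per group, randomly assigned; drug or vehicle (0.9% NaCl) given i.p. 10 min before 1.25% formalin in saline (30 µL) into dorsal hind paw; DPCPX 3 mg/kg i.p. co-administered where stated. Lifting, licking, shaking, flinching timed every 5 min for 60 min; early phase 0-7 min, late 15-60 min; mean ± SEM.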

Mus musculus [5] = test: Analgesic activity in mouse assessed as reduction of formalin-induced late nociceptive behavior at 2 mg/kg, ip administered 10 mins before formalin challenge measured every 5 mins for 60 mins in presence of adenosine A1 receptor antagonist DPCPX; assay type: functional, organism-based; set-up: dose 2 mg/kg; in short: as §3
[6] = biological target: T3, Adenosine receptor A3 (Homo sapiens); test: Agonist activity human recombinant adenosine A3 receptor expressed in CHO cells assessed as inhibition of forskolin-stimulated adenylyl cyclase activity; assay type: functional, cell-based; in short: as §2
Mus musculus [7] = test: Analgesic activity in ip dosed mouse assessed as reduction of formalin-induced late nociceptive behavior administered 10 mins before formalin challenge measured every 5 mins for 60 mins; assay type: functional, organism-based; in short: as §3
[8] = Lipophilicity log P of the compound; assay type: physicochemical; settings: octanol/water

Row | SMILES | pKi (Adenosine receptor A2a) | Ratio Ki [1] | pKi (Adenosine receptor A1) | pKi (Adenosine receptor A2b) | pKi (Adenosine receptor A3) | Activity [3] | Ratio Ki (Homo sapiens) | Activity [6] | Activity [2] | Activity (Mus musculus [4]) | Activity (Mus musculus [5]) | Activity (Mus musculus [7]) | logP [8]
1 | C[C@@]1(O)[C@H](O)[C@@H](CCl)O[C@H]1n1cnc2c(NC3CCCC3)nc(Cl)nc21 | 4.79 | 237 | 7.89 | < 5.00 | 5.52 |  | 1770 |  |  |  |  |  | 
2 | C[C@@]1(O)[C@H](O)[C@@H](CSc2ccccc2F)O[C@H]1n1cnc2c(NC3CCCC3)nc(Cl)nc21 | < 4.00 | 0.5 | 5.67 | < 5.00 | 5.94 |  | > 47 |  |  |  |  |  | 
3 | O[C@@H]1[C@H](O)[C@@H](CSc2ccccc2F)O[C@H]1n1cnc2c(NC3CCOC3)ncnc21 (some centres not stated) | 4.72 | 3 | 6.60 | < 5.00 | 6.13 |  | 76 |  |  |  |  |  | 
4 | C[C@@]1(O)[C@H](O)[C@@H](CCl)O[C@H]1n1cnc2c(NC3CCCC3)ncnc21 | < 4.00 | 237 | 7.55 | < 5.00 | 5.17 |  | > 3520 |  |  |  |  |  | 
5 | C[C@@]1(O)[C@H](O)[C@@H](CSc2ccccc2F)O[C@H]1n1cnc2c(NC3CCCC3)ncnc21 | < 4.00 | 0.9 | 5.77 | < 5.00 | 5.84 |  | > 60 |  |  |  |  |  | 
6 | CCCn1c(=O)c2[nH]c(C3CCCC3)nc2n(CCC)c1=O |  |  |  |  |  |  |  |  |  | inactive | inactive |  | 
7 | OC[C@H]1O[C@@H](n2cnc3c(NC4CCCC4)ncnc32)[C@H](O)[C@@H]1O |  |  |  |  |  |  |  | Active |  |  |  |  | 
8 | O[C@@H]1[C@H](O)[C@@H](CCl)O[C@H]1n1cnc2c(NC3CC4CCC3C4)ncnc21 (mixture of isomers) | 5.87 |  |  | 5.56 | 5.89 | Active |  |  | Active |  |  | Dose-dependent effect | 1.04
9 | C[C@@]1(O)[C@H](O)[C@@H](CCl)O[C@H]1n1cnc2c(NC3CC4CCC3C4)ncnc21 (mixture of isomers) | 4.62 | 1270 | 8.04 | < 5.00 | 4.94 |  | 2630 |  |  |  |  |  | 
10 | C[C@@]1(O)[C@H](O)[C@@H](CSc2ccccc2F)O[C@H]1n1cnc2c(NC3CC4CCC3C4)ncnc21 (mixture of isomers) | < 4.00 | 3 | 5.97 | < 5.00 | 5.46 |  | > 94 |  |  |  |  |  | 
11 | C[C@@]1(O)[C@H](O)[C@@H](CSc2ccccc2F)O[C@H]1n1cnc2c(NC3CC4CCC3C4)nc(Cl)nc21 (mixture of isomers) | < 4.00 | 1.5 | 5.53 | < 5.00 | 5.36 |  | > 34 |  |  |  |  |  | 
12 | C[C@@]1(O)[C@H](O)[C@@H](CO)O[C@H]1n1cnc2c(NC3CC4CCC3C4)nc(Cl)nc21 (mixture of isomers) | 4.93 | 645 | 8.16 | < 5.00 | 5.35 |  | 1700 |  |  |  |  |  | 
13 | C[C@@]1(O)[C@H](O)[C@@H](CCl)O[C@H]1n1cnc2c(NC3CC4CCC3C4)nc(Cl)nc21 (mixture of isomers) | 4.50 | 644 | 8.04 | < 5.00 | 5.23 |  | 3450 |  |  |  |  |  | 
14 | C[C@@]1(O)[C@H](O)[C@@H](CO)O[C@H]1n1cnc2c(NC3CC4CCC3C4)ncnc21 (mixture of isomers) | 5.06 | 616 | 8.39 | < 5.00 | 5.60 | Active | 2150 |  |  |  |  |  | 

Continued by rising pKi (Adenosine receptor A2a), values first:

Row | pKi (Adenosine receptor A2a) | Ratio Ki [1] | pKi (Adenosine receptor A1) | pKi (Adenosine receptor A2b) | pKi (Adenosine receptor A3) | Activity [3] | Ratio Ki (Homo sapiens) | Activity [6] | SMILES | Activity [2] | Activity (Mus musculus [4]) | Activity (Mus musculus [5]) | Activity (Mus musculus [7]) | logP [8]
15 | 5.29 | 5 | 7.19 | < 5.00 | 6.53 |  | 80 |  | O[C@@H]1[C@H](O)[C@@H](CSc2ccccc2F)O[C@H]1n1cnc2c(NC3CCCC3)ncnc21 |  |  |  |  | 
16 | 5.66 | 2 | 6.59 | < 5.00 | 6.32 |  | 8 |  | O[C@@H]1[C@H](O)[C@@H](CSc2ccccc2F)O[C@H]1n1cnc2c(NC3CCCC3)nc(Cl)nc21 |  |  |  |  | 
17 | 5.67 | 267 | 8.81 | 5.32 | 6.38 | Active | 1380 |  | O[C@@H]1[C@H](O)[C@@H](CCl)O[C@H]1n1cnc2c(NC3CCCC3)nc(Cl)nc21 |  |  |  |  | 
18 | 5.69 | 875 | 8.79 | < 5.00 | 5.85 | Active | 1270 |  | O[C@@H]1[C@H](O)[C@@H](CCl)O[C@H]1n1cnc2c(NC3CC4CCC3C4)nc(Cl)nc21 (mixture of isomers) |  |  |  |  | 
19 | 5.90 | 187 | 9.27 | 5.31 | 7.00 | Active | 2350 | Active | OC[C@H]1O[C@@H](n2cnc3c(NC4CC5CCC4C5)ncnc32)[C@H](O)[C@@H]1O (mixture of isomers) |  |  |  |  | -0.14
20 | 6.08 | 637 | 9.23 | 5.49 | 6.42 | Active | 1470 |  | O[C@@H]1[C@H](O)[C@@H](CCl)O[C@H]1n1cnc2c(NC3CCCC3)ncnc21 | Active |  |  |  | 
21 | 6.10 | 182 | 9.15 | < 5.00 | 6.89 | Active | 1120 |  | OC[C@H]1O[C@@H](n2cnc3c(NC4CC5CCC4C5)nc(Cl)nc32)[C@H](O)[C@@H]1O (mixture of isomers) |  |  |  |  | 
